Data published in ChEMBL document CHEMBL2163252, “Azapeptide analogues of the growth hormone releasing peptide 6 as cluster of differentiation 36 receptor ligands with reduced affinity for the growth hormone secretagogue receptor 1a” (J Med Chem, 2012).
Each block holds one compound with its values, some of them ahead of it. Starred links: 1 amine or outer side, 2 acyl side, 3 side chain; linkers in the order of their positions; H or OH if unused. Non-standard residues stand in square brackets, D forms with d. Residues, ends and D or L forms follow the SMILES beside them. Haic = O=C1[C@@H](N[*:1])CCc2cccc3c2N1[C@H](C(=O)[*:2])C3; dTrp(2-Me) = Cc1[nH]c2ccccc2c1C[C@@H](N)C(=O)O; azaPhe = O=C(N(Cc1ccccc1)N[*:1])[*:2]; azaLeu = CC(C)CN(N[*:1])C(=O)[*:2]; azaGly = NNC(=O)O

What was measured:
[1] = molecular target: Growth hormone secretagogue receptor type 1 (Homo sapiens, UniProt Q92847); test: Displacement of [125I]ghrelin expressed in LLC-PK1 cells incubated for 1 hr by gamma counting method; type: cell-based
Growth hormone secretagogue receptor type 1, sequence (Q92847 whole entry): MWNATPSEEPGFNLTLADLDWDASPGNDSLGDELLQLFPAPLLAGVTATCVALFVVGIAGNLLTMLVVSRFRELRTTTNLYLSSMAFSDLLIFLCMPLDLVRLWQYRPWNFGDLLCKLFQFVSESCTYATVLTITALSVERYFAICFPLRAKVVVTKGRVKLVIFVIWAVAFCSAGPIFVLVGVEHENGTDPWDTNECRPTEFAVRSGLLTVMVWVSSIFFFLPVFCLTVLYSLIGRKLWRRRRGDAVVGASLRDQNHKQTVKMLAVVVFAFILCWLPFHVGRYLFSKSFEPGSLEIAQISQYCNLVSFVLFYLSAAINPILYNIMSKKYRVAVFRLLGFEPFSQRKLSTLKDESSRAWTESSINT
Summary of the method: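 Membranes from LLC-PK1 cells transiently transfected with GHS-R1a (CaPO₄; harvested 24 h later; freeze/thaw lysis, 10000g), 10 μg protein/tube. Incubated with ¹²⁵I-ghrelin (40,000 cpm) and competitor 10⁻¹² to 10⁻⁵ M, 1 h at RT, in Tris/MgCl₂/EDTA/bacitracin buffer pH 7.3. Nonspecific binding set with 10⁻⁵ M competitor. Bound separated by filtration on PEI-soaked GF/C filters, gamma counted.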

[2] = Antiangiogenic effect in […] mouse microvascular choroid explants assessed as choroid sprouting at 10^-7 M after 4 days (reference value: 53%); type: functional
[3] = molecular target: Platelet glycoprotein 4 (Rattus norvegicus, UniProt Q07969); test: Displacement of photoactivatable [125I]-Tyr-Bpa-Ala-Hexarelin from CD36 in Sprague-Dawley rat cardiac membranes incubated for 60 mins by densitometry; type: cell membranes, Membrane
Platelet glycoprotein 4, sequence (Q07969 whole entry): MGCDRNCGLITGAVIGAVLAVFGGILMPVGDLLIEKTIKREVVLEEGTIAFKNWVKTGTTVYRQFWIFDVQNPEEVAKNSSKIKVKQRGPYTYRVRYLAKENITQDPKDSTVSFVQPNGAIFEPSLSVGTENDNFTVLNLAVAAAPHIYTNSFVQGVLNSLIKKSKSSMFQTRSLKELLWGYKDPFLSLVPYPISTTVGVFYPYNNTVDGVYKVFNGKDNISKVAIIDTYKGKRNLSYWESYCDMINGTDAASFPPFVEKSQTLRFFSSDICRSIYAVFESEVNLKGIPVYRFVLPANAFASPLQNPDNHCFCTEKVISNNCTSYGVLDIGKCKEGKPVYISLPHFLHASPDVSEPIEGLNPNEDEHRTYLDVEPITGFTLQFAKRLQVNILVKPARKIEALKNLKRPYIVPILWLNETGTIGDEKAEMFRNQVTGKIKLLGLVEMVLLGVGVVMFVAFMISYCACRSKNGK

Structure (SMILES): CC(C)CN(NC(=O)[C@H](N)Cc1c[nH]c2ccccc12)C(=O)N[C@@H](Cc1c[nH]c2ccccc12)C(N)=O
IC50 [1]: > 10 µM | Activity [2]: 47% | IC50 [3]: > 10 µM

Structure (SMILES): C[C@H](N)C(=O)NN(Cc1ccccc1)C(=O)N[C@@H](C)C(=O)N[C@@H](Cc1c[nH]c2ccccc12)C(=O)N[C@H](Cc1ccccc1)C(=O)N[C@@H](CCCCN)C(N)=O (H-A[azaPhe]AW[dF]K-NH2)
IC50 [1]: > 10 µM | Activity [2]: 28% | IC50 [3]: 42.7 µM

Structure (SMILES): C[C@H](N)C(=O)N[C@H](Cc1c[nH]c2ccccc12)C(=O)N[C@@H](C)C(=O)NN(Cc1ccccc1)C(=O)N[C@H](Cc1ccccc1)C(=O)N[C@@H](CCCCN)C(N)=O (H-A[dW]A[azaPhe][dF]K-NH2)
IC50 [1]: > 10 µM | Activity [2]: 105% | IC50 [3]: 7.58 µM

Structure (SMILES): Cc1[nH]c2ccccc2c1C[C@@H](NC(=O)[C@@H]1Cc2cccc3c2N1C(=O)[C@@H](N)CC3)C(=O)N[C@H](CCCCN)C(=O)N[C@@H](Cc1c[nH]c2ccccc12)C(=O)N[C@H](Cc1ccccc1)C(=O)N[C@@H](CCCCN)C(N)=O (Haic-[dTrp(2-Me)][dK]W[dF]K-NH2)
IC50 [1]: 0.75 µM | Activity [2]: 3% | IC50 [3]: 1.11 µM

Continued, in another order:

IC50 [3]: 6.06 µM
Structure (SMILES): C[C@H](N)C(=O)N[C@H](Cc1c[nH]c2ccccc12)C(=O)NNC(=O)N[C@@H](Cc1c[nH]c2ccccc12)C(=O)N[C@H](Cc1ccccc1)C(=O)N[C@@H](CCCCN)C(N)=O (H-A[dW][azaGly]W[dF]K-NH2)
Activity [2]: 72%

IC50 [3]: 7.59 µM
Structure (SMILES): CC(C)CN(NC(=O)[C@@H](Cc1c[nH]c2ccccc12)NC(=O)[C@@H](N)Cc1cnc[nH]1)C(=O)N[C@@H](Cc1c[nH]c2ccccc12)C(=O)N[C@H](Cc1ccccc1)C(=O)N[C@@H](C)C(N)=O (H-H[dW][azaLeu]W[dF]A-NH2)
Activity [2]: 25%
